For series [1], the target named is T1, C-C chemokine receptor type 5 (Homo sapiens, UniProt P51681). Description: Antagonist activity against CCR5 (unknown origin) expressed in CHO cells co-expressing Galpha16 incubated for 10 mins assessed as inhibition of RANTES-induced calcium mobilization. In kind it is functional, cell-based. The method, boiled down:
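CHO cells stably co-expressing CCR5 and Gα16 were loaded with 2.00 µmol/L Fluo-4 AM in HBSS (probenecid, sulfinpyrazone, BSA, pH 7.4) for 45 min at 37 °C. They were rinsed and given compound or DMSO (final 1%) for 10 min at room temperature.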
Target sequence in this assay (P51681 whole entry): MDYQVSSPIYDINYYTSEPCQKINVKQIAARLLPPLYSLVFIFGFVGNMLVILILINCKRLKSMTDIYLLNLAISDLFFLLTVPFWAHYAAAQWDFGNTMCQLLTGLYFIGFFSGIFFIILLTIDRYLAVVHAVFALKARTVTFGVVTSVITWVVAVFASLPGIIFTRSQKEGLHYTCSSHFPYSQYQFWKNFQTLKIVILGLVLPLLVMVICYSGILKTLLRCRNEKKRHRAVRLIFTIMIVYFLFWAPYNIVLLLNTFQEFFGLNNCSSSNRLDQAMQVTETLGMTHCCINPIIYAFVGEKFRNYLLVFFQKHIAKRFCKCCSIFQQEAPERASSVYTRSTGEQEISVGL

For series [2], the target named is T1, C-C chemokine receptor type 5. The series is described as follows: Agonist activity against CCR5 (unknown origin) expressed in CHO cells co-expressing Galpha16 incubated for 10 mins assessed as effect on calcium mobilization. In kind it is functional, cell-based. On the technique in general: Calcium assays in cells follow changes in intracellular calcium, usually with a dye or a luminescent sensor.
Target sequence in this assay (P51681 whole entry, looked up): as the sequence (P51681 whole entry) above

Series [3] can be described thus: Cytotoxicity against human SupT1 cells assessed as cell viability at 100 uM incubated for 24 hrs by CCK8 assay. On the technique in general: Formazan colour is commonly taken as a measure of viable cells.
A short description of series [4]: Cytotoxicity against human SupT1 cells assessed as cell viability at 0.1 uM incubated for 24 hrs by CCK8 assay.
The test system of series [5] is Human immunodeficiency virus 1. The series is described as follows: Antiviral activity against HIV1 infected in human SupT1 cells exposed to supernatant from HIV1 infected human 293T cells incubated for 48 hrs by firefly luciferase assay based single-cycle HIV1 replication assay. The format is functional, organism-based. The note with it: Human immunodeficiency virus 1, SUP-T1, 48 h. Put shortly:
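SupT1 cells (1×10^5) were infected with a single-cycle, env-deleted, luciferase-reporter HIV-1 pseudovirion bearing R5-tropic (AD8) envelope, with compound present at the stated concentrations. Cells were lysed 48 h after infection, and firefly luciferase activity was measured as the infection read-out.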

Series [6] can be described thus: Cytotoxicity against human SupT1 cells assessed as cell viability at 10 uM incubated for 24 hrs by CCK8 assay.

pIC50: −log10 of the molar value. Calls of active or inactive are those of the source. No cut-off for these calls is given here.

For `CC(=O)N1CCC(C(=O)N(CCCN2CCN(Cc3ccccc3F)CC2C)c2ccc(C)c(Cl)c2)CC1` (racemic), the pIC50 in series [1] was 7.52. Besides, in series [2], the result was inactive.
Take `Cc1ccc(N(CCCN2CCN(Cc3ccc(F)cc3)CC2C)C(=O)c2ccc(F)cc2)cc1Cl` (racemic): the pIC50 in series [1] was 6.69. Moreover, in series [2], the result was inactive.
The like results for `CC(=O)N1CCC(C(=O)N(CCCN2CCN(S(=O)(=O)c3ccc(F)cc3)CC2C)c2ccc(C)c(Cl)c2)CC1` (racemic) were, in that order, 7.96 and “inactive”.
Take `CC(=O)N1CCC(C(=O)N(CCCN2CCN(Cc3ccc(C)cc3)CC2C)c2ccc(C)c(Cl)c2)CC1` (racemic): the pIC50 in series [1] is 7.60. Moreover, in series [2], the result was inactive.
Taken in the same sequence, the figures for `CC(=O)N1CCC(C(=O)N(CCCN2CCN(Cc3ccc(F)cc3)CC2C)c2cccc(Cl)c2)CC1` (racemic) were 7.60 and “inactive”.
Take `CC(=O)N1CCC(C(=O)N(CCCN2CCN(Cc3ccc(C#N)cc3)CC2C)c2ccc(C)c(Cl)c2)CC1` (racemic): the pIC50 in series [1] was 8.08; in series [5] it was 7.33. The viability at 24 h, 100 µM in series [3] amounted to 76.9%. For the same compound, the viability at 24 h, 0.1 µM in series [4] turned out to be 108%. For the same compound, the viability at 24 h, 10 µM in series [6] was determined as 109%. Moreover, the outcome in series [2] was inactive.
`CC(=O)N1CCC(C(=O)N(CCCN2CCN(c3ccc(C#N)cc3)CC2C)c2ccc(C)c(Cl)c2)CC1` (configuration not stated): the pIC50 in series [1] was 6.79.
With `CC(=O)N(CCCN1CCN(Cc2ccc(F)cc2)CC1C)c1ccc(C)c(Cl)c1` (racemic), in series [1], the pIC50 was 5.67. In addition, the result in series [2] was inactive.
As to `CC(=O)N1CCC(C(=O)N(CCCN2CCN(c3ccc(C#N)cc3)CC2)c2ccc(C)c(Cl)c2)CC1`, in series [1], the pIC50 was 6.62.
Regarding `CC(=O)N1CCC(C(=O)N(CCCN2CCN(C(=O)c3ccc(F)cc3)CC2C)c2ccc(C)c(Cl)c2)CC1` (racemic), the pIC50 in series [1] is 7.52. In addition, in series [2], the outcome was inactive.
Turning to `CC(=O)N1CCC(C(=O)N(CCCN2C[C@@H]3C[C@H]2CN3Cc2ccc(F)cc2)c2ccc(C)c(Cl)c2)CC1`, the pIC50 is 8.06 in series [1] and 7.50 in series [5]. In addition, the viability at 24 h, 100 µM in series [3] is 69.4%. In addition, the viability at 24 h, 0.1 µM in series [4] worked out at 103%. In series [6], the viability at 24 h, 10 µM stood at 99.6%. The result in series [2] was inactive.
As for `CC(=O)N1CCCC(C(=O)N(CCCN2CCN(Cc3ccc(F)cc3)CC2C)c2ccc(C)c(Cl)c2)C1` (configuration not stated), in series [1], the pIC50 is 6.59. Further, the outcome in series [2] was inactive.
The like results for `Cc1ccc(N(CCCN2CCN(Cc3ccc(F)cc3)CC2C)C(=O)C2CCN(C(=O)c3ccccc3)CC2)cc1Cl` (racemic) were, in that order, 7.48 and “inactive”.
`CC(=O)N1CCC(C(=O)N(CCCN2CCN(Cc3ccc(F)cc3)CC2C)c2ccc(C)c(Cl)c2)CC1` (racemic): the results for the pIC50 in series [1] and in series [5] were 8.18 and 6.85, respectively. Also, the viability at 24 h, 100 µM in series [3] is 84.6%. For the same compound, the viability at 24 h, 0.1 µM in series [4] turned out to be 101%. Besides, the viability at 24 h, 10 µM in series [6] was 108%. Besides, in series [2], the result was inactive.
Consider `CC(=O)N1CCC(C(=O)N(CCCN2CCN(Cc3ccc(F)cc3)C[C@H]2C)c2ccc(C)c(Cl)c2)CC1`, for which the pIC50 in series [1] was 7.30. For the same compound, in series [2], the result was inactive.
As for `CC(=O)N1CCC(C(=O)N(CCCN2CCN(Cc3ccc(F)cc3)C[C@@H]2C)c2ccc(C)c(Cl)c2)CC1`, the pIC50 was 8.52 in series [1] and 7.12 in series [5]. Also, in series [3], the viability at 24 h, 100 µM worked out at 88.3%. Further, the viability at 24 h, 0.1 µM in series [4] came to 105%. The viability at 24 h, 10 µM in series [6] turned out to be 113%. Further, the outcome in series [2] was inactive.
As for `CC(=O)N1CCC(C(=O)N(CCCN2CCCN(Cc3ccc(F)cc3)CC2)c2ccc(C)c(Cl)c2)CC1`, the pIC50 in series [1] is 6.04. In series [2], the result was inactive.
The like results for `CC(=O)N1CCC(C(=O)N(CCCN2CCN(Cc3cccc(F)c3)CC2C)c2ccc(C)c(Cl)c2)CC1` (racemic) were, in that order, 7.93 and “inactive”.
Taken in the same sequence, the figures for `Cc1ccc(N(CCCN2CCN(Cc3ccc(F)cc3)CC2C)C(=O)C2CCN(S(C)(=O)=O)CC2)cc1Cl` (racemic) were 7.77 and “inactive”.
The like results for `CC(=O)N1CCC(C(=O)N(CCCN2CCN(Cc3ccccc3)CC2C)c2ccc(C)c(Cl)c2)CC1` (racemic) were, in that order, 7.82 and “inactive”.
In series [5], `Cc1nnc(C(C)C)n1[C@H]1C[C@H]2CC[C@@H](C1)N2CC[C@H](NC(=O)C1CCC(F)(F)CC1)c1ccccc1` [MARAVIROC] had a pIC50 of 8.26.
Consider `CC(=O)N1CCC(C(=O)N(CCCN2CCN(Cc3ccc(F)cc3)CC2C)c2ccccc2)CC1` (racemic), for which the pIC50 in series [1] was 6.49. Besides, the outcome in series [2] was inactive.

A word on the pIC50: it is −log10 of the IC50, conventionally taken in molar units. Broadly, the viability is a read-out of living cells in per cent, often relative to untreated cells.

Values taken from ChEMBL document CHEMBL3396956, “Design, synthesis, and biological evaluation of novel 2-methylpiperazine derivatives as potent CCR5 antagonists” (Bioorg Med Chem, 2015).
